The values below come from ChEMBL document CHEMBL3351505, “Ultrasound-assisted synthesis of novel 1,2,3-triazoles coupled diaryl sulfone moieties by the CuAAC reaction, and biological evaluation of them as antioxidant and antimicrobial agents” (Eur J Med Chem, 2014).

Molecules are shown by their SMILES. ≈ marks a conversion by molar mass, not a printed value. Calls of active or inactive are those of the source. No cut-off for these calls is given here.

In data set [1] the test system is Micrococcus luteus. Briefly: Antibacterial activity against Sarcina lutea after 24 hrs by two fold serial dilution method. The class given is functional.
Data set [2] relates to Aspergillus niger. Briefly: Antifungal activity against Aspergillus niger at 50 mg/mL after 48 hrs by agar well diffusion method. The class given is functional. On the technique in general: A growth-free zone around the sample is the usual read-out of agar diffusion tests.
Data set [3] has as its system Aspergillus niger. Description: Antifungal activity against Aspergillus niger after 48 hrs by two fold serial dilution method. In kind it is functional. An outline of the steps: (§1)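 Two-fold serial broth dilution in a suitable broth, run only on compounds giving inhibition zones of at least 16 mm. Final concentrations were […]. Each 5 mL received 0.1 mL inoculum and was incubated 48 h at 28 °C. MIC was the lowest concentration without growth.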

Data set [4] has as its system Candida albicans. Description: Antifungal activity against Candida albicans NRRL Y-477 at 50 mg/mL after 48 hrs by agar well diffusion method. The class given is functional.
Data set [5] deals with Priestia megaterium. Description: Antibacterial activity against Bacillus megaterium ATCC 9885 after 24 hrs by two fold serial dilution method. In kind it is functional.
Data set [6] relates to Saccharomyces cerevisiae. Description: Antifungal activity against Saccharomyces cerevisiae at 50 mg/mL after 48 hrs by agar well diffusion method. In kind it is functional.
The subject of data set [7] is Escherichia coli. Briefly: Antibacterial activity against Escherichia coli ATCC 25922 after 24 hrs by two fold serial dilution method. In kind it is functional.
Data set [8] relates to Saccharomyces cerevisiae. Briefly: Antifungal activity against Saccharomyces cerevisiae after 48 hrs by two fold serial dilution method. The class given is functional. An outline of the steps: as §1
Data set [9] has as its system Pseudomonas aeruginosa. Description: Antibacterial activity against Pseudomonas aeruginosa ATCC 27953 after 24 hrs by two fold serial dilution method. The class given is functional.
Data set [10] relates to Candida albicans. Description: Antifungal activity against Candida albicans NRRL Y-477 after 48 hrs by two fold serial dilution method. The class given is functional. An outline of the steps:
as §1

Data set [11] relates to Priestia megaterium. Description: Antibacterial activity against Bacillus megaterium ATCC 9885 at 50 mg/mL after 24 hrs by agar well diffusion method. In kind it is functional.
Data set [12] concerns Pseudomonas aeruginosa. As to conditions: ATCC 27953, 50 mg/mL.
Data set [13] concerns Staphylococcus aureus. Description: Antibacterial activity against Staphylococcus aureus ATCC 29213 after 24 hrs by two fold serial dilution method. The class given is functional.
Data set [14] deals with Klebsiella pneumoniae. Description: Antibacterial activity against Klebsiella pneumoniae ATCC 13883 after 24 hrs by two fold serial dilution method. In kind it is functional.
Data set [15] relates to Bacillus subtilis. Description: Antibacterial activity against Bacillus subtilis ATCC 6633 after 24 hrs by two fold serial dilution method. In kind it is functional.
Data set [16] deals with Klebsiella pneumoniae. The settings on record: ATCC 13883, 50 mg/mL.
Data set [17] concerns Escherichia coli. Briefly: Antibacterial activity against Escherichia coli ATCC 25922 at 50 mg/mL after 24 hrs by agar well diffusion method. In kind it is functional, organism-based. An outline of the steps: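 Agar well diffusion: bacterial suspension at 1 × 10⁸ CFU/mL spread on nutrient agar; 10 mm wells cut in solidified agar and filled with compound in DMSO; plates incubated 24 h at 37 °C; inhibition zone diameter read; DMSO as negative control.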

Data set [18] deals with Staphylococcus aureus. As to conditions: ATCC 29213, 50 mg/mL.
Data set [19] deals with Bacillus subtilis. The settings on record: ATCC 6633, 50 mg/mL.
The subject of data set [20] is Micrococcus luteus. Description: Antibacterial activity against Sarcina lutea at 50 mg/mL after 24 hrs by agar well diffusion method. The class given is functional.
The subject of data set [21] is Bacillus subtilis. Briefly: microbe, parasite or virus in culture. As to conditions: ATCC 6633, 24 h, read-out: DIZ.
The subject of data set [22] is Staphylococcus aureus. Description: microbe, parasite or virus in culture. As to conditions: ATCC 29213, 24 h, read-out: DIZ.
The subject of data set [23] is Klebsiella pneumoniae. Briefly: microbe, parasite or virus in culture. As to conditions: ATCC 13883, 24 h, read-out: DIZ.
Data set [24] concerns Pseudomonas aeruginosa. Description: microbe, parasite or virus in culture. The settings on record: ATCC 27953, 24 h, read-out: DIZ.
A short description of data set [25]: Antioxidant activity assessed as DPPH free radical scavenging activity by spectrophotometric assay. The class given is physicochemical. An outline of the steps:
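Sample solutions at several concentrations were added to 0.004% DPPH in methanol and incubated 60 min in the dark. Absorbance was read at 517 nm against a blank. Inhibition % = (A_blank − A_sample)/A_blank × 100, where the control contained all reagents except the test compound.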
In general terms: DPPH is a stable violet radical that fades when it is reduced.

The test system of data set [26] is Candida albicans. Description: Antifungal activity against Candida albicans NRRL Y-477 using 100 uL of test compound after 48 hrs by agar well diffusion method. In kind it is functional. An outline of the steps:
(§2)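 Agar well diffusion. Sabouraud dextrose agar was spread with yeast or fungal suspension at 1×10⁶ CFU/mL, and 10 mm wells were cut. Wells were loaded with compound solution made at 200 mg per 1 mL DMSO. Plates were incubated 48 h at 28 °C and inhibition zones were measured. DMSO served as the negative control.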

The subject of data set [27] is Klebsiella pneumoniae. Description: Antibacterial activity against Klebsiella pneumoniae ATCC 13883 using 100 uL of test compound after 24 hrs by agar well diffusion method. The class given is functional. An outline of the steps: (§3)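 Agar well diffusion. Nutrient agar was spread with bacterial suspension at 1×10⁸ CFU/mL, and 10 mm wells were cut. Wells were loaded with compound solution made at 200 mg per 1 mL DMSO. Plates were incubated 24 h at 37 °C and inhibition zones were measured. DMSO served as the negative control.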

Data set [28] has as its system Staphylococcus aureus. Briefly: Antibacterial activity against Staphylococcus aureus ATCC 29213 using 100 uL of test compound after 24 hrs by agar well diffusion method. The class given is functional. An outline of the steps: as §3
Data set [29] relates to Saccharomyces cerevisiae. Description: Antifungal activity against Saccharomyces cerevisiae using 100 uL of test compound after 48 hrs by agar well diffusion method. In kind it is functional. An outline of the steps:
as §2

In data set [30] the test system is Escherichia coli. Description: Antibacterial activity against Escherichia coli ATCC 25922 using 100 uL of test compound after 24 hrs by agar well diffusion method. In kind it is functional. An outline of the steps: as §3
Data set [31] deals with Pseudomonas aeruginosa. Briefly: Antibacterial activity against Pseudomonas aeruginosa ATCC 27953 using 100 uL of test compound after 24 hrs by agar well diffusion method. In kind it is functional. An outline of the steps:
as §3

The test system of data set [32] is Priestia megaterium. Description: Antibacterial activity against Bacillus megaterium ATCC 9885 using 100 uL of test compound after 24 hrs by agar well diffusion method. The class given is functional. An outline of the steps:
as §3

Data set [33] concerns Micrococcus luteus. Description: Antibacterial activity against Sarcina lutea using 100 uL of test compound after 24 hrs by agar well diffusion method. In kind it is functional. An outline of the steps: as §3
Data set [34] concerns Aspergillus niger. Description: Antifungal activity against Aspergillus niger using 100 uL of test compound after 48 hrs by agar well diffusion method. In kind it is functional. An outline of the steps: as §2
Data set [35] concerns Bacillus subtilis. Briefly: Antibacterial activity against Bacillus subtilis ATCC 6633 using 100 uL of test compound after 24 hrs by agar well diffusion method. In kind it is functional. An outline of the steps: as §3

As to `Clc1ccccc1C(c1ccccc1)(c1ccccc1)n1ccnc1` [CLOTRIMAZOLE], the MIC entry in the data set with Micrococcus luteus [1], with Priestia megaterium [5], in the data set with Escherichia coli [7], in the data set with Pseudomonas aeruginosa [9], in the data set with Staphylococcus aureus [13] and in the data set on Klebsiella pneumoniae [14] was “inactive” in each case. Moreover, the MIC result with Bacillus subtilis [15] was “inactive”. For the same compound, the zone of inhibition at 50000 µg/mL amounted to 33 mm in the data set with Aspergillus niger [2] (read-out: DIZ); 30 mm with Candida albicans [4] (NRRL Y-477, 48 h, read-out: DIZ); 31 mm in the data set with Saccharomyces cerevisiae [6] (read-out: DIZ). Also, the minimal inhibitory concentration (MIC) in the data set with Aspergillus niger [3] came to 25 µg/mL (≈ 72.5 µM); in the data set on Saccharomyces cerevisiae [8], 25 µg/mL (≈ 72.5 µM); against Candida albicans [10] (NRRL Y-477, 48 h) it was 25 µg/mL (≈ 72.5 µM). Moreover, the “diameter of the inhibition zone (DIZ)” value in the data set on Priestia megaterium [11], in the data set with Escherichia coli [17] and with Micrococcus luteus [20] was “inactive” each time. Moreover, the DIZ entry in the data set on Pseudomonas aeruginosa [12], in the data set on Klebsiella pneumoniae [16], in the data set on Staphylococcus aureus [18] and with Bacillus subtilis [19] was “inactive” each time.

`O=C(O)c1cn(C2CC2)c2cc(N3CCNCC3)c(F)cc2c1=O` [CIPROFLOXACIN]: the MIC amounted to 25 µg/mL (≈ 75.4 µM) in the data set on Micrococcus luteus [1]; 25 µg/mL (≈ 75.4 µM) in the data set on Priestia megaterium [5] (ATCC 9885, 24 h); 25 µg/mL (≈ 75.4 µM) in the data set on Escherichia coli [7] (ATCC 25922, 24 h); 25 µg/mL (≈ 75.4 µM) in the data set on Klebsiella pneumoniae [14] (ATCC 13883, 24 h); 25 µg/mL (≈ 75.4 µM) with Bacillus subtilis [15] (ATCC 6633, 24 h). In addition, the “diameter of the inhibition zone (DIZ)” value in the data set with Aspergillus niger [2], in the data set on Candida albicans [4] and with Saccharomyces cerevisiae [6] was “inactive” throughout. In addition, the MIC entry in the data set with Aspergillus niger [3], with Saccharomyces cerevisiae [8] and in the data set with Candida albicans [10] was “inactive” throughout. The zone of inhibition at 50000 µg/mL stood at 22 mm in the data set on Bacillus subtilis [21]; 24 mm in the data set with Priestia megaterium [11] (ATCC 9885, 24 h, read-out: DIZ); 20 mm in the data set with Staphylococcus aureus [22]; 25 mm with Klebsiella pneumoniae [23]; 24 mm with Pseudomonas aeruginosa [24]; 20 mm in the data set on Micrococcus luteus [20] (read-out: DIZ).

On to `O=C(Cn1cc(CC(O)c2ccc(S(=O)(=O)c3ccccc3)cc2)nn1)c1ccc(Br)cc1` (centres undefined), for which the MIC in the data set on Micrococcus luteus [1] amounted to 200 µg/mL (≈ 380 µM); against Aspergillus niger [3], 50 µg/mL (≈ 95 µM); against Priestia megaterium [5] (ATCC 9885, 24 h) it was 200 µg/mL (≈ 380 µM); in the data set with Escherichia coli [7] (ATCC 25922, 24 h) it was 200 µg/mL (≈ 380 µM); against Saccharomyces cerevisiae [8], 200 µg/mL (≈ 380 µM); in the data set with Pseudomonas aeruginosa [9] it was 100 µg/mL (≈ 190 µM). The MIC is 200 µg/mL (≈ 380 µM) against Candida albicans [10] (NRRL Y-477, 48 h); 200 µg/mL (≈ 380 µM) in the data set on Staphylococcus aureus [13] (ATCC 29213, 24 h); 100 µg/mL (≈ 190 µM) against Klebsiella pneumoniae [14] (ATCC 13883, 24 h). Also, the IC50 in data set [25] amounted to 500 µg/mL (≈ 950 µM). The “diameter of the inhibition zone (DIZ)” value in the data set with Candida albicans [26] is 20 mm; with Klebsiella pneumoniae [27], 24 mm; in the data set on Staphylococcus aureus [28], 22 mm; in the data set with Saccharomyces cerevisiae [29], 17 mm; with Escherichia coli [30] it was 22 mm; in the data set with Pseudomonas aeruginosa [31], 25 mm. The “diameter of the inhibition zone (DIZ)” value in the data set with Priestia megaterium [32] amounted to 19 mm; in the data set on Micrococcus luteus [33], 20 mm; in the data set on Aspergillus niger [34] it was 30 mm; in the data set with Bacillus subtilis [35], 14 mm. In the data set with Bacillus subtilis [15], the MIC entry was “inactive”.

With `O=C(Cn1cc(CC(O)c2ccc(S(=O)(=O)c3ccccc3)cc2)nn1)c1ccc(S(=O)(=O)c2ccccc2)cc1` (centres undefined), the MIC against Micrococcus luteus [1] came out at 100 µg/mL (≈ 170 µM); in the data set with Aspergillus niger [3], 50 µg/mL (≈ 85.1 µM); in the data set on Saccharomyces cerevisiae [8] it was 200 µg/mL (≈ 340 µM); against Pseudomonas aeruginosa [9], 200 µg/mL (≈ 340 µM); against Staphylococcus aureus [13] (ATCC 29213, 24 h), 200 µg/mL (≈ 340 µM); in the data set on Klebsiella pneumoniae [14] (ATCC 13883, 24 h), 200 µg/mL (≈ 340 µM). Moreover, in the data set on Bacillus subtilis [15] (ATCC 6633, 24 h), inhibition of growth (MIC) required 200 µg/mL (≈ 340 µM). Besides, in [25], the IC50 came out at 74 µg/mL (≈ 126 µM). Moreover, the “diameter of the inhibition zone (DIZ)” value with Candida albicans [26] came out at 15 mm; in the data set with Klebsiella pneumoniae [27], 19 mm; in the data set on Staphylococcus aureus [28], 17 mm; with Saccharomyces cerevisiae [29], 16 mm; in the data set on Escherichia coli [30] it was 17 mm; with Pseudomonas aeruginosa [31], 17 mm. The “diameter of the inhibition zone (DIZ)” value in the data set with Priestia megaterium [32] is 15 mm; with Micrococcus luteus [33], 22 mm; with Aspergillus niger [34] it was 28 mm; in the data set on Bacillus subtilis [35] it was 20 mm. The MIC entry in the data set with Priestia megaterium [5], in the data set with Escherichia coli [7] and in the data set with Candida albicans [10] was “inactive” throughout.

By MIC is commonly meant the lowest concentration that inhibits growth of the organism. The IC50 is the concentration that gives 50% inhibition.
